# Test results as given in ChEMBL document CHEMBL1759994, “The discovery and synthesis of potent zwitterionic inhibitors of renin” (Bioorg Med Chem Lett, 2011).
# How the values were obtained:
# Blood [1] = assay: Metabolic stability in Sprague-Dawley rat whole blood assessed as conversion to (1R,2R)-2-((3-(((3R,4S)-N-cyclopropyl-4-(4-(2-(2,6-dichloro-4-methylphenoxy)ethoxy)phenyl)piperidine-3-carboxamido)methyl)-5-(3-methoxypropyl)phenoxy)methyl)cyclopropanecarboxylic acid after 20 mins; assay type: ADME, tissue-based
# Procedure, shortened: (§1)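 Prodrugs were incubated for 20 min in rat or human whole blood, or in rat or human liver S9 fraction (n = 2). The read-out was % conversion to the parent carboxylic acid.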
# [2] = target: Voltage-gated inwardly rectifying potassium channel KCNH2 (Homo sapiens, UniProt Q12809); assay: Binding affinity to human ERG
# Voltage-gated inwardly rectifying potassium channel KCNH2, sequence (Q12809 whole entry): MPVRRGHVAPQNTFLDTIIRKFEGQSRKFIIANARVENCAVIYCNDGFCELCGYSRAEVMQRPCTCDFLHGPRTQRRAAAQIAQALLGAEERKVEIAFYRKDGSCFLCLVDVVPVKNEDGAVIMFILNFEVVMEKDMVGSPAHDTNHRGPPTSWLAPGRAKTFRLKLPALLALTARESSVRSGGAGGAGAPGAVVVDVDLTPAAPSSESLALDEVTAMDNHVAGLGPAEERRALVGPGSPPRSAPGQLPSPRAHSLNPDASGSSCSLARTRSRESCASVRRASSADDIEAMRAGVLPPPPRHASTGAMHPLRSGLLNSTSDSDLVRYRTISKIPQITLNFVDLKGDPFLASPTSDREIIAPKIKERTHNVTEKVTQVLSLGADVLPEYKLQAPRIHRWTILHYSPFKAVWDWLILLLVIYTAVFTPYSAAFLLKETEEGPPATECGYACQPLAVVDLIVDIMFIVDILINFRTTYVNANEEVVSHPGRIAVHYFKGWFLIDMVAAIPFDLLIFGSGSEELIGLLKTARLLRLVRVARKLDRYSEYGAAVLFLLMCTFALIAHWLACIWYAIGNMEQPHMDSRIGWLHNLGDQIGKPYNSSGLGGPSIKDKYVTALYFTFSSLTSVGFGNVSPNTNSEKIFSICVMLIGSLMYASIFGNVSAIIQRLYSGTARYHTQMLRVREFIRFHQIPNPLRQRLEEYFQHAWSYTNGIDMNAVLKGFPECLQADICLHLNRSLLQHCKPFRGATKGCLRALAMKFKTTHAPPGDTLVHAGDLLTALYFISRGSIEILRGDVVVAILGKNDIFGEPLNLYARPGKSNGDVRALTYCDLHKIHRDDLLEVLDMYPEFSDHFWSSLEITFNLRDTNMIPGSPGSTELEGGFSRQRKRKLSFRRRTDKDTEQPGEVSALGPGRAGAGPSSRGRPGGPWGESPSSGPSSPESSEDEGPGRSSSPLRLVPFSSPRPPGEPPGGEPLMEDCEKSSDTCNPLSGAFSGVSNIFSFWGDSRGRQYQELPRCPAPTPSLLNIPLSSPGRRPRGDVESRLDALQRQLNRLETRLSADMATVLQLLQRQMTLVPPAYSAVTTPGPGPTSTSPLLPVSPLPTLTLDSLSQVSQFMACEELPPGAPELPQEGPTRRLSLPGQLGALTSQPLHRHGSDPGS
# Blood [3] = assay: Metabolic stability in human whole blood assessed as conversion to (1R,2R)-2-((3-(((3R,4S)-N-cyclopropyl-4-(4-(2-(2,6-dichloro-4-methylphenoxy)ethoxy)phenyl)piperidine-3-carboxamido)methyl)-5-(3-methoxypropyl)phenoxy)methyl)cyclopropanecarboxylic acid after 20 mins; assay type: ADME, tissue-based; procedure, shortened: as §1
# Liver [4] = assay: Metabolic stability in Sprague-Dawley rat liver S9 fraction assessed as conversion to (1R,2R)-2-((3-(((3R,4S)-N-cyclopropyl-4-(4-(2-(2,6-dichloro-4-methylphenoxy)ethoxy)phenyl)piperidine-3-carboxamido)methyl)-5-(3-methoxypropyl)phenoxy)methyl)cyclopropanecarboxylic acid after 20 mins; assay type: ADME, subcellular; conditions: s9, 20 min; procedure, shortened: as §1
# Liver [5] = assay: Metabolic stability in human liver S9 fraction assessed as conversion to (1R,2R)-2-((3-(((3R,4S)-N-cyclopropyl-4-(4-(2-(2,6-dichloro-4-methylphenoxy)ethoxy)phenyl)piperidine-3-carboxamido)methyl)-5-(3-methoxypropyl)phenoxy)methyl)cyclopropanecarboxylic acid after 20 mins; assay type: ADME, subcellular; conditions: s9, 20 min; procedure, shortened: as §1
# [6] = AUC (0 to 24 hrs) in Sprague-Dawley rat at 20 mg/kg, po as 0.5% methocel suspension; assay type: ADME, organism-based; parameters: time < 24 hr, dose 20 mg/kg, route oral; conditions: plasma
# Cytochrome P450 3A4 [7] = target: T1, Cytochrome P450 3A4 (Homo sapiens, UniProt P08684); assay: Inhibition of human CYP3A4 in human liver microsomes assessed as formation of 6beta-hydroxy-testosterone using testosterone as substrate by high throughput mass spectrometry preincubated for 30 mins in presence of NADPH; assay type: ADME, Microsome
# T1 sequence (P08684 whole entry): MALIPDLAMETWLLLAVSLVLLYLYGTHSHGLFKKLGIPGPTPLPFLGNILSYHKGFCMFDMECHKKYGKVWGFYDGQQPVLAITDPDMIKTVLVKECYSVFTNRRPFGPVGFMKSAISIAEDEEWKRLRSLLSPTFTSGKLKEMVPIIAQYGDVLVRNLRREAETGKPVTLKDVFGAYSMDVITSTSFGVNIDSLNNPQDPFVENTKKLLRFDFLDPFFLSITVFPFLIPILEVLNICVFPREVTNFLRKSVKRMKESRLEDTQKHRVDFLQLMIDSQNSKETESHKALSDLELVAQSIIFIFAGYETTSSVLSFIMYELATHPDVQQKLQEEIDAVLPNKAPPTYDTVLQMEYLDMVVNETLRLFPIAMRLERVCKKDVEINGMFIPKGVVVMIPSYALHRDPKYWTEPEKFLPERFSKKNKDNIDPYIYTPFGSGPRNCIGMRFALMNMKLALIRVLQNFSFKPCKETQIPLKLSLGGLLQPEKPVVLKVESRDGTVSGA
# [8] = AUC (0 to 24 hrs) in Sprague-Dawley rat at 30 mg/kg, po as 0.5% methocel suspension; assay type: ADME, organism-based; parameters: time < 24 hr, dose 30 mg/kg, route oral; conditions: plasma
# [9] = Clearance in Sprague-Dawley rat at 30 mg/kg, po in 0.5% methocel and 3 to 5 mg/kg, iv in 60% PEG 200; conditions: in vivo
# Cytochrome P450 3A4 [10] = target: T1, Cytochrome P450 3A4; assay: Inhibition of human CYP3A4 in human liver microsomes assessed as formation of 6beta-hydroxy-testosterone using testosterone as substrate by high throughput mass spectrometry in absence of NADPH; assay type: ADME, Microsome
# Renin [11] = target: T2, Renin (Homo sapiens, UniProt P00797); assay: Inhibition of human recombinant renin in PBS buffer using tetradecapeptide at pH 7.4
# T2 sequence (P00797 whole entry): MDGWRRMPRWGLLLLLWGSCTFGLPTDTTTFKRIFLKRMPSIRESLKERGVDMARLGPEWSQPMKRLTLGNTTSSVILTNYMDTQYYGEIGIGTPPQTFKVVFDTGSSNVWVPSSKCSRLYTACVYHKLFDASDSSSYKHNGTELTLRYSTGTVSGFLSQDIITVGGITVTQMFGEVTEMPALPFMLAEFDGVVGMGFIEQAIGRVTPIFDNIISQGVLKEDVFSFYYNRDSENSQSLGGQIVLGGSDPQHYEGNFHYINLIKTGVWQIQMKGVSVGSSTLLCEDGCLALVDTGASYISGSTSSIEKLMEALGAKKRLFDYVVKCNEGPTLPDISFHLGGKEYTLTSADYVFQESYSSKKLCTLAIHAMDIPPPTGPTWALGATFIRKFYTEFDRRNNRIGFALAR
# [12] = Oral bioavailability in Sprague-Dawley rat at 30 mg/kg as 0.5% methocel suspension; assay type: ADME, organism-based; conditions: in vivo
# Renin [13] = target: T2, Renin; assay: Inhibition of human recombinant renin in human citreated-plasma
SMILES,Activity (Blood [1]) [%],Activity (Blood [3]) [%],Activity (Liver [4]) [%],Activity (Liver [5]) [%],AUC(0-t) at 24 h [6] [µM·h],IC50 (Cytochrome P450 3A4 [7]) [nM],AUC(0-t) at 24 h [8] [µM·h],clearance [9] [mL/min/kg],IC50 (Cytochrome P450 3A4 [10]) [nM],IC50 (Renin [11]) [nM],bioavailability [12] [%],IC50 (Renin [13]) [nM],Ki [2] [nM]
COCCCc1cc(CN(C(=O)[C@H]2CN(C(=O)OCc3oc(=O)oc3C)CC[C@@H]2c2ccc(OCCOc3c(Cl)cc(C)cc3Cl)cc2)C2CC2)cc(OC[C@H]2C[C@@H]2C(=O)O)c1,93,11,98,99,0.2,,,,,,,,3700
COCCCc1cc(CN(C(=O)[C@H]2CNCC[C@@H]2c2ccc(OCCOc3c(Cl)cc(C)cc3Cl)cc2)C2CC2)cc(OCCC2(C(=O)O)CCCC2)c1,,,,,,> 50000,3.3,27,> 50000,0.01,15,12.4,500
COCCCc1cc(CN(C(=O)[C@H]2CNCC[C@@H]2c2ccc(OCCOc3c(Cl)cc(C)cc3Cl)cc2)C2CC2)cc(OC[C@H]2C[C@@H]2C(=O)NS(C)(=O)=O)c1,,,,,,> 50000,,26,> 50000,0.01,0,2.1,500
COCCCc1cc(CN(C(=O)[C@H]2CNCC[C@@H]2c2ccc(OCCOc3c(Cl)cc(C)cc3Cl)cc2)C2CC2)cc(OCC2(Cc3nn[nH]n3)CC2)c1,,,,,,> 50000,,46,> 50000,,0,5.3,500

# Further lines, with some results ahead:
Activity (Blood [1]) [%],Activity (Blood [3]) [%],Activity (Liver [4]) [%],Activity (Liver [5]) [%],AUC(0-t) at 24 h [6] [µM·h],IC50 (Cytochrome P450 3A4 [7]) [nM],AUC(0-t) at 24 h [8] [µM·h],clearance [9] [mL/min/kg],IC50 (Cytochrome P450 3A4 [10]) [nM],IC50 (Renin [11]) [nM],bioavailability [12] [%],IC50 (Renin [13]) [nM],SMILES,Ki [2] [nM]
,,,,,> 50000,0.2,49,> 50000,0.04,2,,COCCCc1cc(CN(C(=O)[C@H]2CNCC[C@@H]2c2ccc(OCCOc3c(Cl)cc(C)cc3Cl)cc2)C2CC2)cc(OCC2(CC(=O)O)CC2)c1,1000
,,,,,> 50000,1.1,44,> 50000,0.06,9,29.6,COCCCc1cc(CN(C(=O)[C@H]2CNCC[C@@H]2c2ccc(OCCOc3c(Cl)cc(C)cc3Cl)cc2)C2CC2)cc(OCC(C)(C)C(=O)O)c1,600
,,,,,> 50000,2.1,43,> 50000,0.02,13,9,COCCCc1cc(CN(C(=O)[C@H]2CNCC[C@@H]2c2ccc(OCCOc3c(Cl)cc(C)cc3Cl)cc2)C2CC2)cc(OCCC(C)(C)C(=O)O)c1,400
,,,,,> 50000,16,9.7,> 50000,0.01,22,6.1,COCCCc1cc(CN(C(=O)[C@H]2CNCC[C@@H]2c2ccc(OCCOc3c(Cl)cc(C)cc3Cl)cc2)C2CC2)cc(OCCCC(C)(C)C(=O)O)c1,200
,,,,,> 50000,6.1,29,> 50000,,26,,CCC(CC)(CCOc1cc(CCCOC)cc(CN(C(=O)[C@H]2CNCC[C@@H]2c2ccc(OCCOc3c(Cl)cc(C)cc3Cl)cc2)C2CC2)c1)C(=O)O,400
,,,,,> 50000,1.2,23,> 50000,0.06,3,2.1,COCCCc1cc(CN(C(=O)[C@H]2CNCC[C@@H]2c2ccc(OCCOc3c(Cl)cc(C)cc3Cl)cc2)C2CC2)cc(OCC[C@](C)(OC)C(=O)O)c1,2300
